Published values from different studies.
Target: Vascular endothelial growth factor receptor 1 (FLT1, Homo sapiens, UniProt P17948)

Structure (SMILES)	effect on	method	tested at	remaining binding
CCN1CCN(Cc2ccc(C(=O)Nc3ccc(C)c(Oc4ccc5c(c4)CC(=O)N5)c3)cc2C(F)(F)F)CC1	binding	competition with immobilised ligand	1 µM	63%
CS(=O)(=O)c1cc(C2(NC(=O)c3cncc4c3cnn4-c3ccc(F)cc3)CC2)ccn1	cell-free assay	competition with immobilised ligand	1 µM	100%
CN(C)c1nccc(-c2cnc3ncccn23)n1	binding	–	1 µM	100%
c1cncc(-c2cccc(Nc3nccc(NC4CCCCC4)n3)c2)c1	binding	competition with immobilised ligand	10 µM	71%
O=C(NCc1ncc(C(F)(F)F)cc1Cl)c1ccc2c(c1)C1(CCS(=O)(=O)CC1)[C@@H](C1CC1)N2S(=O)(=O)c1ccc(F)cc1	cell-free assay	competition with immobilised ligand	1 µM	82%
O=C(c1ccc(Nc2nccc(-c3cc4ccccc4s3)n2)cc1)N1CCC(N2CCCC2)CC1	binding	competition with immobilised ligand	1 µM	46%
COc1cnc(Nc2cccc(S(N)(=O)=O)c2)nc1N1CCN(c2ccccc2)C(=O)C1	binding	competition with immobilised ligand	1 µM	98%
O=C(Nc1cccnn1)N1CCC(=Cc2cccc(Oc3ccc(C(F)(F)F)cn3)c2)CC1	cell-free assay	competition with immobilised ligand	1 µM	100%
O=C(Nc1c[nH]nc1C(=O)NC1CCNCC1)c1cc(F)cc(F)c1	binding	competition with immobilised ligand	1 µM	63%
CN(C(=O)c1ccccc1)c1cc(N(C)c2ccc3c(c2)CCc2ccc(C(=O)NCCN4CCOCC4)cc2C3=O)ccc1F	cell-free assay	competition with immobilised ligand	1 µM	85%
F[C@@H]1CCN(c2nccc(-c3cnn4ncccc34)n2)C1	binding	–	1 µM	100%
CC1=C(C#N)[C@@H](c2ccc3[nH]nc(C)c3c2)C(C#N)=C(c2ccc(Cl)cc2)N1	cell-free assay	competition with immobilised ligand	1 µM	100%
C[C@@H]1CCN(c2nccc(-c3cnn4ncccc34)n2)C1	binding	–	1 µM	100%
CCC(=O)N[C@H]1CC[C@@H](C(=O)N(C)c2ccc(-c3nc4ccccc4o3)cc2)C1	cell-free assay	competition with immobilised ligand	1 µM	98%
c1cnn2ncc(-c3ccnc(N4CCC45COC5)n3)c2c1	binding	–	1 µM	87%
Cc1cnc(Nc2ccc(C(=O)N3CCC(N4CCCC4)CC3)cc2)nc1-c1cc2ccccc2s1	binding	competition with immobilised ligand	1 µM	4.4%
N[C@@H]1CCN(c2nccc(-c3cnn4ncccc34)n2)C1	binding	–	1 µM	100%
C=CC(=O)N1CCC(C(=O)NCC(=O)N2CCN(c3nc(-c4cnc(N)nc4C(F)F)nc(N4CCOCC4)n3)CC2)CC1	binding	competition with immobilised ligand	1 µM	99%
COc1ccnn2ncc(-c3ccnc(N(C)C)n3)c12	binding	–	1 µM	100%
Cc1nc(N2CC[C@@H](O)C2)ncc1-c1cc(C(F)(F)F)cc2[nH]ncc12	cell-free assay	competition with immobilised ligand	1 µM	100%
CN(c1nccc(-c2cnn3ncccc23)n1)C1CC1	binding	–	1 µM	100%
O=C(NCCCN1CCOCC1)c1ccc(Nc2nccc(-c3cc4ccccc4s3)n2)cc1	binding	competition with immobilised ligand	1 µM	70%
